High-throughput results: PubChem BioAssay, The Scripps Research Institute Molecular Screening Center
A selection: hits, their analogues and other compounds. The true share with any hit is near 4.5%.
OX1R antag-1 – antagonists of human orexin 1 receptor (OX1R); OX1R-expressing cells, FRET antagonist read-out; inhibition, % at 6.6 µM; hit rate 1.8% among 330,000; in the data active = inhibition mostly above about 38%, no sharp cut-off; inactive = mostly below about 40%;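 note: 0% = agonist challenge alone and 100% = reference antagonist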
TAAR1 antag – human TAAR1 antagonists, primary screen, Fluo-8 calcium fluorescence, CHO RD-HGA16 cells. antagonist. inhibition, % at 3 µM. hit rate 1.5% among 360,000. AID 624466, 2012;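 active = inhibition above a per-plate cutoff, the mean inhibition of test compounds on that plate plus 3 SD, cut at about 49% in these data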;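 note: 0% = DMSO plus EC80 beta-PEA response and 100% = DMSO alone without agonist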
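Assay system: RD-HGA16 CHO cells with stable hTAAR1 and Gα16 / Reagent: EC80 β-phenethylamine stimulus / Doses: 3 µM, single point / Timing: dye loading 75 min at 37 °C, then 30 min room temperature / Measured by: Fluo-8 intracellular calcium dye fluorescence, real-time kinetic reads / Controls: vehicle wells and EC80 agonist wells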
GPR7 antag – GPR7 receptor antagonists, primary screen, cell-based, fluorescence, single concentration. GPR7-expressing cells, fluorescence antagonist assay. inhibition, % at 4.4 µM. hit rate 1.1% among 290,000. AID 1861, 2009; in the data active = inhibition above about 16%, passing the limit was not always enough;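 note: cells stimulated with the agonist NPW; 0% = agonist with vehicle and 100% = vehicle without agonist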
Target sequence (P48145 whole entry, looked up): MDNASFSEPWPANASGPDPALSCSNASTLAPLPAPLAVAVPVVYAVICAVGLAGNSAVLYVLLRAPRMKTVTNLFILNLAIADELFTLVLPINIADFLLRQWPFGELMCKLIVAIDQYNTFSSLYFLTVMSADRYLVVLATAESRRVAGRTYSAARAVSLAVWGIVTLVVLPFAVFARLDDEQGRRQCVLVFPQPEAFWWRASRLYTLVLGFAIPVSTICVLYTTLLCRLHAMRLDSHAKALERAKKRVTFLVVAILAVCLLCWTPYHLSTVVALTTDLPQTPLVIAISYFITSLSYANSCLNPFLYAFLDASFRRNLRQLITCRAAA
TAAR1 ag – human TAAR1 agonists, primary screen, Fluo-8 calcium fluorescence, CHO RD-HGA16 cells | Trace amine-associated receptor 1 (Homo sapiens), Q96RJ0 | hit rate 0.99% among 360,000 | vehicle wells 0%, saturating PEA agonist 100% | activation, % at 3 µM;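 active = activation above the mean activation of all test compounds in the run plus 3 SD, cut at about 38% in these data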
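System: CHO RD-HGA16 cells carrying human TAAR1 plus Gα16; Incubation: 17-24 h seeding, 75 min 37 °C dye, 30 min RT; Measured by: Fluo-8 fluorescence, 5 s baseline then 140 s kinetic read; Control set: DMSO and PEA EC100; Replication: single well for each compound.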
CHO parental Ca – ATP-evoked calcium signal inhibitors, parental CHO, primary screen, counter-screen for OX1R antagonist project, cell-based, fluorescence, Fluo-8 calcium dye. parental CHO-K1, ATP-induced calcium, Fluo-8 fluorescence. hit rate 0.63% among 330,000. AID 463079, 2010. inhibition, % at 5.6 µM;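 active = inhibition above that plate's mean sample inhibition plus 3 SD, cut at about 26% in these data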;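 note: 0% = ATP-challenged DMSO wells and 100% = DMSO wells without ATP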
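material = parental CHO cells | also added = ATP as calcium-mobilizing challenge | dosing = single point at 5.6 µM | detection = intracellular calcium via Fluo-8 no-wash fluorescent dye | read-out = % inhibition | benchmarks = low control ATP plus DMSO, high control DMSO only | repeats = one well per compound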
OX1R antag-2 – OX1R (HCRTR1) antagonists, primary screen, fluorescence, CHO/OX1R cells, Fluo-8 calcium, orexin A | hit rate 0.43% among 330,000 | AID 434989, 2010 | Fluo-8 calcium fluorescence | Orexin/Hypocretin receptor type 1 (Homo sapiens), O43613 | inhibition, % at 5 µM;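 active = inhibition above its plate's threshold, mean inhibition of all tested compounds on the plate plus 3 SD, cut at about 37% in these data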;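 note: 0% = orexin A challenge wells and 100% = SB-334867-A antagonist wells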
* marks the source's active call; other numbers are inactive results; x = not tested or not shown.

SMILES | OX1R antag-1 | TAAR1 antag | GPR7 antag | TAAR1 ag | CHO parental Ca | OX1R antag-2
O=C(N/N=C/c1ccccc1[N+](=O)[O-])c1cccs1 | 31.5 | 11.8 | -6.2 | 2.1 | -7.7 | -6.2
O=C(Nc1ncccn1)c1ccc([N+](=O)[O-])o1 | 41.1* | 0.3 | -5.1 | 7.8 | -13.6 | 1.0
CC(=O)N(C)c1cccc(-c2ccc3nnc(C)n3n2)c1 | 2.9 | -18.1 | -17.0 | 1.9 | 4.0 | 7.2
Cc1c(Cl)cccc1NC(=O)CSc1ncnc2c1cnn2CCc1ccccc1 | 19.3 | -31.4 | -4.5 | 2.7 | -8.4 | -10.5
O=C(Nc1ccc2c(c1)OCO2)c1cnn2c1NC(c1ccco1)CC2C(F)(F)F (stereo not drawn) | 14.8 | -1.9 | -8.9 | 7.3 | 46.8* | -18.0
COc1ccc(-c2cc(C(=O)NNC(=S)NC(=O)c3c(-c4ccccc4)noc3C)[nH]n2)cc1 | 9.9 | -21.0 | -21.5 | 2.7 | 4.7 | -10.6
COC(=O)c1ccc(Oc2nc(Nc3ccc(C)c(C)c3)nc(N(C)C)n2)cc1 | 38.5* | 20.4 | 0.6 | 8.8 | -34.5 | -50.6
COC(=O)c1cc2c(c3c4cc(C)ccc4n(S(=O)(=O)c4cccc(C)c4)c13)C(=O)N(Cc1ccc(N(C)C)cc1)C2 | x | -12.9 | x | -2.0 | x | x
CCOC(=O)C1=C(C)N(C)C(=O)NC1c1c(O)ccc2ccccc12 (stereo not drawn) | -2.6 | -9.7 | -7.2 | 2.9 | -10.8 | -25.9
CC(NS(=O)(=O)c1ccc(OCC(=O)NCc2ccccn2)cc1)c1ccccc1 (stereo not drawn) | 15.1 | -9.3 | -10.5 | 5.8 | -7.2 | -5.1
COc1cc(Cl)c(NC2=CC(=O)C(=O)c3ccccc32)c(OC)c1 | 33.0* | 0.0 | x | 1.3 | -16.7 | -8.6
CC(O)(c1ccccc1)C(c1ccccc1)C1CCCCN1 (stereo not drawn) | 17.8 | -8.8 | -7.7 | -3.4 | -12.9 | -13.8
CCC(=O)N(Cc1cc2cc(OC)ccc2[nH]c1=O)c1ccccc1OC | x | -3.9 | x | 2.2 | x | x
O=C(OCC(=O)N1CCCCCC1)c1cccc(Cl)c1 | -0.5 | 0.5 | x | 4.7 | -17.7 | -23.5
CN(C)S(=O)(=O)c1cccc(COC(=O)c2ccc3c(c2)OCO3)c1 | 21.6 | 21.5 | 8.9 | 2.4 | -6.7 | -8.8
COc1ccc(OC)c(NC(=O)CSc2ncnc3c2cnn3-c2ccccc2Cl)c1 | 44.6 | x | 1.6 | x | 52.8* | 51.8*
CSc1cccc(NC(=O)CCCn2c(=O)c3cccn3c3cccnc32)c1 | 73.7* | 22.0 | -17.6 | 5.3 | -10.2 | 0.8
O=C(CN1CCOCC1)N1CCN(c2ccc([N+](=O)[O-])cc2)CC1 | 75.0* | 7.4 | -15.4 | 5.0 | -2.6 | -4.3
Cn1cc(C=O)c2cc(F)ccc21 | 12.2 | -7.0 | 4.3 | 2.8 | -3.4 | -10.1
CC(=O)Oc1ccc(/C=N/NC(=O)c2ccc(N(C)S(=O)(=O)c3ccccc3)cc2)cc1 | 13.9 | 55.3* | 13.4 | 12.0 | 1.9 | -7.0
COc1ccc(CCN2C(=O)C(Oc3ccccc3C)C2c2ccc3c(c2)OCO3)cc1OC (stereo not drawn) | 24.0 | 54.7* | 20.3 | 6.7 | 2.1 | -24.7
COc1cc2c(cc1NC(=O)c1ccccc1F)CCCC2 | 20.8 | -30.4 | -5.2 | 1.1 | -3.5 | -22.9
CNC(C)C#Cc1ccc2oc3cccc(OC)c3c(=O)c2c1 (stereo not drawn) | 47.8* | 7.4 | 9.0 | 1.4 | -19.7 | -3.8
COC(=O)c1ccc(N2CCOCC2)c(NC(=O)Nc2cccc(OC)c2)c1 | 9.2 | 5.6 | 5.0 | 2.1 | 0.9 | -20.2
COc1cc(OC)cc(C(=O)Nc2ccc(C(=O)Nc3ccccc3OC)cc2)c1 | 6.7 | 56.5* | x | 11.4 | -11.7 | -6.3
Cc1cc(C)nc(Nc2nc(C(N)Cc3ccccc3)cs2)n1 (stereo not drawn) | x | -1.7 | x | 8.8 | x | x
CCCCN(CC)CCNC(=O)C1CCN(S(=O)(=O)c2cccc3nsnc23)CC1 | 51.2* | -13.5 | -14.5 | 0.3 | -16.8 | -21.9
